The source made the active and inactive calls. The calls are words filed in the database; no cut-off is given here.
Tests used:
[1] = Antitumor activity against human Panc89 cells assessed as reduction of viability at 10 ug/ml; type: functional
Method in brief: (§1)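 Viability was measured in the pancreatic tumor lines Colo357 and Panc89 and the colon tumor line HT29, with compound present at a final concentration of 10 µg/mL. The read-out is percent reduction in cell viability.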

Escherichia coli = assay: Antimicrobial activity against Escherichia coli; type: functional, organism-based
Nakaseomyces glabratus = assay: Antimicrobial activity against Candida glabrata; type: functional, organism-based
Pseudomonas fluorescens = assay: Antimicrobial activity against Pseudomonas fluorescens; type: functional, organism-based
COLO357 = assay: Antitumor activity against human Colo357 cells assessed as reduction of viability at 10 ug/ml; type: functional; method in brief: as §1
HT-29 = assay: Antitumor activity against human HT29 cells assessed as reduction of viability at 10 ug/ml; type: functional; method in brief: as §1

| Compound | Activity [1] | Activity (Escherichia coli) | Activity (Nakaseomyces glabratus) | Activity (Pseudomonas fluorescens) | Activity (COLO357) | Activity (HT-29) |
| --- | --- | --- | --- | --- | --- | --- |
| CCCCC(C)[C@@H]1CC(=O)NCC(=O)N[C@@H](C(C)C)C(=O)N[C@H](CC(C)C)C(=O)N[C@@H](C)C(=O)N[C@@H](Cc2ccccc2)C(=O)O1 (some centres not stated) [SCOPULARIDE B] | 49% | inactive | inactive | inactive | 26% | 24% |
| CCCCCCC(C)[C@@H]1CC(=O)NCC(=O)N[C@@H](C(C)C)C(=O)N[C@H](CC(C)C)C(=O)N[C@@H](C)C(=O)N[C@@H](Cc2ccccc2)C(=O)O1 (some centres not stated) [SCOPULARIDE A] | 42% | inactive | inactive | inactive | 36% | 37% |

Source: ChEMBL document CHEMBL1157382, “Scopularides A and B, cyclodepsipeptides from a marine sponge-derived fungus, Scopulariopsis brevicaulis” (2008)
